≈ marks a conversion by molar mass, not a printed value.

Data set [1] concerns the target Cyclin-dependent kinase 2 (Homo sapiens, UniProt P24941). The data set is described as follows: Inhibition of recombinant CDK2 using RbING as substrate after 2 hrs by luminometric assay.
The target of data set [2] is Tyrosine-protein kinase JAK1 (Homo sapiens, UniProt P23458). The data set is described as follows: Inhibition of recombinant JAK1 using poly(Glu,Ala,Tyr) as substrate after 2 hrs by luminometric assay.
Chain of Tyrosine-protein kinase JAK1 (P23458 whole entry): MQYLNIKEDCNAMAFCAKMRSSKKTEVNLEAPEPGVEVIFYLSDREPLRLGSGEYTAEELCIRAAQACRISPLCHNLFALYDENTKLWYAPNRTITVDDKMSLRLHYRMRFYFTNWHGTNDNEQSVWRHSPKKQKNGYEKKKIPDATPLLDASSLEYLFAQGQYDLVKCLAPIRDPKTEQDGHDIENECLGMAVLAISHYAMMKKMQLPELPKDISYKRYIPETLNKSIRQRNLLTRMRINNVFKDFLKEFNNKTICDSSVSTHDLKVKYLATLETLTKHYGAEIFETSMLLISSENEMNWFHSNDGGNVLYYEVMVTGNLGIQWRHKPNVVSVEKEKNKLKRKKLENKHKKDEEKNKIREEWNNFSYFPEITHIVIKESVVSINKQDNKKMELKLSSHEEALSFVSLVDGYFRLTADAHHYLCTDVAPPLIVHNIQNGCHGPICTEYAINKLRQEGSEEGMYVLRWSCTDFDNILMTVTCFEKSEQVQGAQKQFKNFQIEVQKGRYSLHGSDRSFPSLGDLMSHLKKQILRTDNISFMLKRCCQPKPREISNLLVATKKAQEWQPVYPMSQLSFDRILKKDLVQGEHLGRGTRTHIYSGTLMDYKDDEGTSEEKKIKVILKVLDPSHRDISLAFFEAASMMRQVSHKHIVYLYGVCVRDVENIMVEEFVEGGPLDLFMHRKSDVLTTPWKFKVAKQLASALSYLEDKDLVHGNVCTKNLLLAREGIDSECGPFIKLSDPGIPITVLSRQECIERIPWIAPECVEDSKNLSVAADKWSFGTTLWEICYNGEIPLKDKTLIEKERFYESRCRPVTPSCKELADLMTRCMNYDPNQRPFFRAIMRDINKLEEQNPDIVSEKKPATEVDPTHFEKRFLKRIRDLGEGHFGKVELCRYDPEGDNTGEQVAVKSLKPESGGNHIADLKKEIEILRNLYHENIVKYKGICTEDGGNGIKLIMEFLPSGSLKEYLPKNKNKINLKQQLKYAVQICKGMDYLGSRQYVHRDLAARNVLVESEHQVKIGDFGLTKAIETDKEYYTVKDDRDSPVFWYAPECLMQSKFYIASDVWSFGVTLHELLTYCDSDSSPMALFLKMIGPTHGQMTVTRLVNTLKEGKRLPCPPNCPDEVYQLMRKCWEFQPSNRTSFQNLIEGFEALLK
Data set [3] concerns the target Tyrosine-protein kinase JAK2 (Homo sapiens, UniProt O60674). The data set is described as follows: Inhibition of recombinant JAK2 using poly(Glu,Ala,Tyr) as substrate after 2 hrs by luminometric assay.
Data set [4] concerns the target T1, Tyrosine-protein kinase JAK3 (Homo sapiens, UniProt P52333).
T1 sequence (P52333 whole entry): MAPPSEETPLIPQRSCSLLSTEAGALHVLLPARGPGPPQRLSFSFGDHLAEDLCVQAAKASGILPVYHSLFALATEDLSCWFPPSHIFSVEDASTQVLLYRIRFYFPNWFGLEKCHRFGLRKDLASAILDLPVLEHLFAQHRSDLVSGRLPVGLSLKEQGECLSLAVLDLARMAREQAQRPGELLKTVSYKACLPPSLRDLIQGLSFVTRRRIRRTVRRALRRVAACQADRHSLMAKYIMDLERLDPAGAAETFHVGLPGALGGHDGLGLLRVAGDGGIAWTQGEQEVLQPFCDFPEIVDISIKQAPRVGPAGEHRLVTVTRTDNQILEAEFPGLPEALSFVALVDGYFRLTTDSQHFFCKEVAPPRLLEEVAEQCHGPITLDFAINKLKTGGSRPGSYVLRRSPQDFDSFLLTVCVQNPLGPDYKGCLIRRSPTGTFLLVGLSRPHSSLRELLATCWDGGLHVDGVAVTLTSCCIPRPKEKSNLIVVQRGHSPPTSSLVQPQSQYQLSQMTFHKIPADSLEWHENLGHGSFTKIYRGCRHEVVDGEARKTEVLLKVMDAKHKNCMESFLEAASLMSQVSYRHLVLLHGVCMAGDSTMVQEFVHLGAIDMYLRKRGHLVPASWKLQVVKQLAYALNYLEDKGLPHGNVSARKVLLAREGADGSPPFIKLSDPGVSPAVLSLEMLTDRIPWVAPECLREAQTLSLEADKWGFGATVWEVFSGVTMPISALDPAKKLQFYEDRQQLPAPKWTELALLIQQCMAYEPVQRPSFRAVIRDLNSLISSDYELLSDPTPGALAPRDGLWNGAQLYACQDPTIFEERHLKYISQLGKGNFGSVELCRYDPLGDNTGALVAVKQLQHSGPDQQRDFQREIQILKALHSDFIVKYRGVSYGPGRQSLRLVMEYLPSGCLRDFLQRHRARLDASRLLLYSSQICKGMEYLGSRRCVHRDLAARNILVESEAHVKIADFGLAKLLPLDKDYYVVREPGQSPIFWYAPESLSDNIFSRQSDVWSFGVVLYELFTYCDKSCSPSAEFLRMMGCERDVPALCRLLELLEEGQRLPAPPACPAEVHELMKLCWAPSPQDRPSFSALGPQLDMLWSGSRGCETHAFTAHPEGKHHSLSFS
The data set is described as follows: Inhibition of recombinant JAK3 using poly(Glu,Ala,Tyr) as substrate after 2 hrs by luminometric assay.

The target in data set [5] is T2, Receptor-type tyrosine-protein kinase FLT3 (Homo sapiens, UniProt P36888).
T2 sequence (P36888 whole entry): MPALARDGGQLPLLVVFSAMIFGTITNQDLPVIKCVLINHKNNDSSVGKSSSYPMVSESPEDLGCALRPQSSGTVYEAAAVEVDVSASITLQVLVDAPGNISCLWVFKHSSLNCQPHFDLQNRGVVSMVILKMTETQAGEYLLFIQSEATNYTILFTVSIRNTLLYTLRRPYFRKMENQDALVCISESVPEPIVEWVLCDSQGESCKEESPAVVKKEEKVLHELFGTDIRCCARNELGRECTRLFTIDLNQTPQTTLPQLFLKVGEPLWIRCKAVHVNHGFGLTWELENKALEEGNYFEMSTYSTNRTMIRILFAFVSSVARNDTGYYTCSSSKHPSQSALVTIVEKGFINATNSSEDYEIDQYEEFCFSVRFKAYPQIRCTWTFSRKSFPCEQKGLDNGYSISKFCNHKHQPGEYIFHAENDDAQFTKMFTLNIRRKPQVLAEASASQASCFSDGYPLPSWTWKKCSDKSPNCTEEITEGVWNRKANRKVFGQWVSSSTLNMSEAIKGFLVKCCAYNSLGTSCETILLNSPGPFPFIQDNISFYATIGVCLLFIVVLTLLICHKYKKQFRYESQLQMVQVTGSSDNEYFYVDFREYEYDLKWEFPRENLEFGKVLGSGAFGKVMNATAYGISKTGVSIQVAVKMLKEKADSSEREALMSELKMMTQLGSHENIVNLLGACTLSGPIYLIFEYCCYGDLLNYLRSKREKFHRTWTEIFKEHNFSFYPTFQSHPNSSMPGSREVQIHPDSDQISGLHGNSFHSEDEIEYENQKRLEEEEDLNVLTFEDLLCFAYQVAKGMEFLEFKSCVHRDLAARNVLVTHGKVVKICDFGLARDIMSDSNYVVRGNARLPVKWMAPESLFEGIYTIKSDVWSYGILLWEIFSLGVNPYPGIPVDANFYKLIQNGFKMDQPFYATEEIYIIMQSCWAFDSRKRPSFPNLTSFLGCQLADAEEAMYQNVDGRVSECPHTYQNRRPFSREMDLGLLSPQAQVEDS
The data set is described as follows: Inhibition of recombinant FLT3 using poly(Glu,Tyr) as substrate after 2 hrs by luminometric assay.

Data set [6] concerns the target Non-receptor tyrosine-protein kinase TYK2 (Homo sapiens, UniProt P29597). The data set is described as follows: Inhibition of TYK2.
A short description of data set [7]: Kinetic solubility in PBS buffer at pH 7. The format is physicochemical. Particulars: read-out: Kinetic_solubility.
A further data set deals with Cytochrome P450 3A4 (Homo sapiens, UniProt P08684). The data set is described as follows: Inhibition of CYP3A4 in human liver microsomes using testosterone as substrate by LC-MS/MS analysis. Type of data set: ADME, Microsome. Background: Microsomes from liver hold many membrane-bound enzymes, among them those of drug oxidation.
Chain of Cytochrome P450 3A4 (P08684 whole entry): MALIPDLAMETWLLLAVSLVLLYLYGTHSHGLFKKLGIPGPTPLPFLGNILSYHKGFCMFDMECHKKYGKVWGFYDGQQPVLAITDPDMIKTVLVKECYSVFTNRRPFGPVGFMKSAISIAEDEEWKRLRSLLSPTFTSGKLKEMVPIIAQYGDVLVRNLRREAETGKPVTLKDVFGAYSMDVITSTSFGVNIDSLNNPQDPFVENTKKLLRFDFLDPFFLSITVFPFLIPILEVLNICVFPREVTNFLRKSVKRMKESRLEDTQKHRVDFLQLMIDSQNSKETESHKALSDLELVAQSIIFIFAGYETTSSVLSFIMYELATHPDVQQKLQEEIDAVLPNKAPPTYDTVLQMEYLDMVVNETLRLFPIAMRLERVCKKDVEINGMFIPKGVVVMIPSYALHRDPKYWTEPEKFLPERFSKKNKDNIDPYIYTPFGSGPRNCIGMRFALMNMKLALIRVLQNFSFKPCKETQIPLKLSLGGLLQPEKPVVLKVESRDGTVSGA
Another data set deals with Cytochrome P450 2D6 (Homo sapiens, UniProt P10635). The data set is described as follows: Inhibition of CYP2D6 in human liver microsomes using dextromethorphan as substrate by LC-MS/MS analysis. Type of data set: ADME, Microsome.
Chain of Cytochrome P450 2D6 (P10635 whole entry): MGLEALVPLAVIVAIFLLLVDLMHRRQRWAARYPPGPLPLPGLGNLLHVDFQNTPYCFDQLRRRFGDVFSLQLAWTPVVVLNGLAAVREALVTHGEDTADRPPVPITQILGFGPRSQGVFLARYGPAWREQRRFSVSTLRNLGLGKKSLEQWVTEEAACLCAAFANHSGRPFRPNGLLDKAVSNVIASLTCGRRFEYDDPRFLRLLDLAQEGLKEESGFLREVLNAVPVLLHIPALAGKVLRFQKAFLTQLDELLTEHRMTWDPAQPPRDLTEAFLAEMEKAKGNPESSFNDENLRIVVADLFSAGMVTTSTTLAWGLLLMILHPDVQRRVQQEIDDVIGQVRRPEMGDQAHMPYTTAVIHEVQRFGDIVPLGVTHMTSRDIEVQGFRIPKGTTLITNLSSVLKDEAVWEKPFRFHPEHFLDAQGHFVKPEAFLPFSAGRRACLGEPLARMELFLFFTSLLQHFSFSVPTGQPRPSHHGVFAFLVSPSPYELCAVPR
A short description of data set [8]: Half life in human liver microsomes. Type of data set: ADME, Microsome.
A short description of data set [9]: Half life in mouse liver microsomes. The format is ADME, Microsome.
Data set [10] concerns the target Voltage-gated inwardly rectifying potassium channel KCNH2 (Homo sapiens, UniProt Q12809). The data set is described as follows: Displacement of dofetilide from human ERG.
The next data set concerns BaF3. The data set is described as follows: Antiproliferative activity against mouse BAF3 cells expressing JAK2 V617F mutant after 48 hrs by luciferase reporter gene assay. The format is functional. The conditions noted are these: BaF3, 48 h. For orientation: A reporter such as luciferase makes a cellular process visible.
The next data set relates to HL-60. The data set is described as follows: Antiproliferative activity against human HL60 cells expressing FLT3 after 48 hrs by luciferase reporter gene assay. The format is functional. Particulars: HL-60, 48 h.
A short description of data set [11]: Selectivity ratio of IC50 for recombinant CDK2 to IC50 for recombinant JAK2.
Data set [12] in a line: Selectivity ratio of IC50 for recombinant JAK1 to IC50 for recombinant JAK2.
Data set [13] is described as follows: Selectivity ratio of IC50 for recombinant JAK3 to IC50 for recombinant JAK2.
Data set [14] has as its system Mus musculus. The data set is described as follows: Antiarthritic activity in po dosed B10/R3 mouse immunized with bovine type2 collagen in Freund's complete adjuvant assessed as inhibition of increase in clinical arthritic scores administered bid for 10 days measured for 10 days. The format is functional, organism-based.
Data set [15] has as its system Mus musculus. The data set is described as follows: Antiarthritic activity in B10/R3 mouse immunized with bovine type2 collagen in Freund's complete adjuvant assessed as inhibition of increase in clinical arthritic scores at 0.1 mg/kg, po administered bid for 10 days measured for 10 days. Type of data set: functional. The conditions noted are these: B10/R3, 240 h.

The nature of data set [16]: Thermodynamic solubility of the compound at pH 7. The format is physicochemical. The conditions noted are these: buffer, read-out: Therm_solubility. The method, boiled down:
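The citrate salt (~5 mg) was made up at 5 mg/mL in pH-buffered solution, in triplicate. It was shaken 24 h at 600 rpm at room temperature, filtered (0.4 μm) and the final pH recorded. The filtrate was diluted in acetonitrile/water (1:1), centrifuged and quantified by HPLC-UV. Two determinations were made on two different batches.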

Chain of Non-receptor tyrosine-protein kinase TYK2 (P29597 whole entry): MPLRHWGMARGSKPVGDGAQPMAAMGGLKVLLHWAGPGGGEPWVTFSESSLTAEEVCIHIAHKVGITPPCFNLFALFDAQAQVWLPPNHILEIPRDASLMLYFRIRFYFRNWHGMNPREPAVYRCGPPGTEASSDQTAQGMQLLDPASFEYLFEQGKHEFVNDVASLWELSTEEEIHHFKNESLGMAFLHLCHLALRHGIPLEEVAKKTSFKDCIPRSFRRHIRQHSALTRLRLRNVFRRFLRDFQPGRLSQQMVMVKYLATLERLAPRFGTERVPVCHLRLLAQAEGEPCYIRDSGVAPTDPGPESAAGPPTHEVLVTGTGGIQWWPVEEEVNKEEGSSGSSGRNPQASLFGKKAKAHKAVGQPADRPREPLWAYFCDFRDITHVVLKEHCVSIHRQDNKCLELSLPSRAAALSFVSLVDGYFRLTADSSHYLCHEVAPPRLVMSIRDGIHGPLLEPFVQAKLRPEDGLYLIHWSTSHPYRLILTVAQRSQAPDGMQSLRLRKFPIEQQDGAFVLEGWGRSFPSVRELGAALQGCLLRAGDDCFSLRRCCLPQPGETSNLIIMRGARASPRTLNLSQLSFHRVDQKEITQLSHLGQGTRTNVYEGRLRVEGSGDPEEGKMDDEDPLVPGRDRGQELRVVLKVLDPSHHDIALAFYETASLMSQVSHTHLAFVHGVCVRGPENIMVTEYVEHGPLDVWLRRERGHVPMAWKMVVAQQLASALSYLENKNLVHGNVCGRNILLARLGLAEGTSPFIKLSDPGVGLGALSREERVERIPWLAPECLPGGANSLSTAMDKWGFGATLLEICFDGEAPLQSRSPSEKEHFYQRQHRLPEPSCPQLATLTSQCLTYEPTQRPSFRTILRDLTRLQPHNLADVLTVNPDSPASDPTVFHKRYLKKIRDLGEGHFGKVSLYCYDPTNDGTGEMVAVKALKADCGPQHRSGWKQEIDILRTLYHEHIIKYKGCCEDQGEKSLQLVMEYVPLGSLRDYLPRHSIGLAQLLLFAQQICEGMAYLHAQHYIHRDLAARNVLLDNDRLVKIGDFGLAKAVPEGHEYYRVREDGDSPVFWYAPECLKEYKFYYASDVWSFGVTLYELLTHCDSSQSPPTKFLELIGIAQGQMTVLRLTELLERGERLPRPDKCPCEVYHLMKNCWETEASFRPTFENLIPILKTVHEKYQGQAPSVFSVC
Chain of Tyrosine-protein kinase JAK2 (O60674 whole entry): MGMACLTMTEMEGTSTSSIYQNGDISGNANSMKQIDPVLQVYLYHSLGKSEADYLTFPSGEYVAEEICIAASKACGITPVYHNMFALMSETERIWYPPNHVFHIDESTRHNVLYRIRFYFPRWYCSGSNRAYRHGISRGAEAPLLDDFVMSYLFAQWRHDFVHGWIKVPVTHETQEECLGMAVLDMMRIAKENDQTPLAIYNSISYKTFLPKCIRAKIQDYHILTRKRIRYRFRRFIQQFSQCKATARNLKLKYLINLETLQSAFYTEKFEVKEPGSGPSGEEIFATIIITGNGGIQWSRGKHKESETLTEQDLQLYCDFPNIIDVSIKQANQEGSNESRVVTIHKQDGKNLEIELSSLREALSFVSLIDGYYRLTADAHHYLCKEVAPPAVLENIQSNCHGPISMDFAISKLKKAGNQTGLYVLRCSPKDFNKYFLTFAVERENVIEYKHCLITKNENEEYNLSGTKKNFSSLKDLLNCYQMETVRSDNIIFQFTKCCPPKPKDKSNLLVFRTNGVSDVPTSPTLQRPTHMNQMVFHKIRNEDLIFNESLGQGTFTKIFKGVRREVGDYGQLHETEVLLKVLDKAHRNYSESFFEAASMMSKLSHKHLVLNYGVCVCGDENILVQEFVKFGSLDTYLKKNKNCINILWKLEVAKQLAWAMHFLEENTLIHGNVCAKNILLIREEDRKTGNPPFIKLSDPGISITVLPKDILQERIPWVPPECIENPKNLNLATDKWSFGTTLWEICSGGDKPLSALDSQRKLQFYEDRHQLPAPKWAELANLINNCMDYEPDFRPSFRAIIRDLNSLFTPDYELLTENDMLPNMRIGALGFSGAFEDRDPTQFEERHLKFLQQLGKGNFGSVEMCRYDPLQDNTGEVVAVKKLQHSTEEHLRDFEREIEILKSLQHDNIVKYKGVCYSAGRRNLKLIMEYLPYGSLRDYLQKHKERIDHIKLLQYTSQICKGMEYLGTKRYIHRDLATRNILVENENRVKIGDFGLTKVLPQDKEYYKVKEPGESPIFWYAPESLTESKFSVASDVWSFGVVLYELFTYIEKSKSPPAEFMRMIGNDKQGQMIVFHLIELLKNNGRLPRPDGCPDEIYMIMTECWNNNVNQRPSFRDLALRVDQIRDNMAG

As usually defined, the IC50 is the midpoint of a concentration-inhibition curve. A word on the half-life: it is the time in which the quantity being followed falls by half. Low readings indicate rapid decline, high ones slow decline. One may read the GI50 as the concentration that inhibits growth by half. A higher GI50 goes with lower sensitivity of the cells. `C1=C2COC/C=C/COCc3cc(ccc3OCCN3CCCC3)Nc3nccc(n3)C(=C1)S2` (mixture of isomers): the IC50 in data set [1] was determined as 2900 nM; in [2], 420 nM; in [3] it was 7.3 nM; in [4], 650 nM; in data set [5], 24 nM; in data set [6], 32 nM. Besides, the IC50 at Cytochrome P450 3A4 was more than 10000 nM; on Cytochrome P450 2D6, more than 10000 nM; in data set [10], 7200 nM. Also, the solubility kinetic in [7] was 154 µg/mL. In addition, the half-life was more than 60 min in data set [8] and 27 min in data set [9]. Further, the GI50 with BaF3 was found to be 55 nM; in the data set with HL-60, 200 nM.

Take `C1=C/COCc2cc(ccc2OCCN2CCCC2)Nc2nccc(n2)-c2csc(c2)COC/1` (mixture of isomers): the IC50 was found to be 6800 nM in data set [1]; 1500 nM in data set [2]; 17 nM in [3]; 680 nM in data set [4]; 45 nM in data set [5]; 47 nM in data set [6]. The results for the Ratio IC50 in [11], in data set [12] and in data set [13] were 400, 88 and 40, respectively. For the same molecule, in data set [7], the solubility kinetic stood at 218 µg/mL. For the same molecule, the half-life in data set [8] was more than 60 min; in [9] it was 25 min. In addition, the values for the GI50 with BaF3 and in the data set on HL-60 were 80 nM and 640 nM, respectively.

For the molecule `C1=C/COCc2cc(ccc2OCCN2CCCC2)Nc2nccc(n2)-c2coc(c2)COC/1` (mixture of isomers), the IC50 in data set [1] was more than 10000 nM; in data set [2], 3000 nM; in data set [3] it was 67 nM; in data set [4], 8800 nM; in data set [5], 48 nM; in data set [6], 120 nM. The IC50 against Cytochrome P450 3A4 and on Cytochrome P450 2D6 was more than 10000 nM in each case. For the same molecule, the figures for the Ratio IC50 in [11], in data set [12] and in data set [13] were more than 149, 45 and 131, respectively. In addition, the solubility kinetic in data set [7] was more than 250 µg/mL. Further, the half-life in [8] was more than 60 min; in data set [9], 18 min. In the data set on HL-60, this molecule gave a GI50 of 710 nM.

As to `C1=C/COCc2cc(ccc2OCCN2CCCC2)Nc2nccc(n2)-c2ccc(o2)COC/1` (mixture of isomers), in the data set with Mus musculus [14], the inhibition result was “Dose-dependent effect”. The Ratio IC50 in data set [11] stood at 152; in data set [12], 58; in data set [13] it was 93.

One may read the inhibition in vivo as the share of the control response that was lost under treatment. For `C[C@@H]1C[C@H]2[C@@H]3CCC4=CC(=O)C=C[C@]4(C)[C@@]3(F)[C@@H](O)C[C@]2(C)[C@@]1(O)C(=O)CO` [DEXAMETHASONE], the inhibition in vivo at 0.1 mg/kg in the data set with Mus musculus [15] was 63%.

With `C1=C/COCc2cc(ccc2OCCN2CCCC2)Nc2nccc(n2)-c2cccc(c2)COC/1` [PACRITINIB], the solubility thermodynamic in data set [16] worked out at 150 µg/mL (≈ 317 µM).

(Values after ChEMBL document CHEMBL2034857, “Discovery of the macrocycle (9E)-15-(2-(pyrrolidin-1-yl)ethoxy)-7,12,25-trioxa-19,21,24-triaza-tetracyclo[18.3.1.1(2,5).1(14,18)]hexacosa-1(24),2,4,9,14(26),15,17,20,22-nonaene (SB1578), a potent inhibitor of janus kinase 2/fms-like tyrosine kinase-3 (JAK2/FLT3) for the treatment of rheumatoid …” (J Med Chem, 2012).)
